Reference: ChEMBL document CHEMBL1140925, “Nuclear factor-kappaB mediated inhibition of cytokine production by imidazoline scaffolds” (J Med Chem, 2009)

How the values were obtained:
HeLa [1] = experiment: Cell cycle arrest in TNF-alpha-stimulated human HeLa cells transfected with NFkappaB-Luc assessed as accumulation at diploid stage at 5 uM after 8 hrs by propidium iodide-based flow cytometry; format: functional
How it was run: (§1)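 HeLa NF-κB-luc cells (stable, hygromycin-selected) were treated with vehicle (1% DMSO) or compound at 40–0.2 µM final for 8 h at 37 °C, 5% CO2. Adherent cells were trypsinized, resuspended in PBS/50% FBS, fixed overnight in 70% ice-cold ethanol and washed with cold PBS/10% FBS, then analysed for cell cycle by flow cytometry.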

HeLa [2] = experiment: Cell cycle arrest in TNF-alpha-stimulated human HeLa cells transfected with NFkappaB-Luc assessed as accumulation at S phase at 0.05 uM after 8 hrs by propidium iodide-based flow cytometry; format: functional
[3] = Inhibition of TNF-alpha-induced NF-kappaB-mediated transcription expressed in human HeLa cells preincubated for 30 mins before addition of TNFalpha measured after 8 hrs by luciferase reporter gene assay; format: cell-based
How it was run: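 HeLa/NF-κB-luc cells (5.0 × 10⁵ cells/mL) were grown 24 h, then switched to serum-free DMEM. They were pretreated 30 min at 37 °C with 0.05–20 µM imidazoline (1% DMSO vehicle), then stimulated with 25 ng/mL TNF-α for 8 h. Steady-Glo luminescence was normalized to TNF-α activation, and EC50 was taken from a variable-slope sigmoidal fit. Values are the mean of two independent experiments.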

HeLa [4] = experiment: Cell cycle arrest in TNF-alpha-stimulated human HeLa cells transfected with NFkappaB-Luc assessed as accumulation at S phase at 0.5 uM after 8 hrs by propidium iodide-based flow cytometry; format: functional; how it was run: as §1
HeLa [5] = experiment: Cell cycle arrest in TNF-alpha-stimulated human HeLa cells transfected with NFkappaB-Luc assessed as accumulation at G2/G1 phase at 0.5 uM after 8 hrs by propidium iodide-based flow cytometry; format: functional; how it was run: as §1
HeLa [6] = experiment: Effect on cell cycle arrest in TNF-alpha-stimulated human HeLa cells assessed as cell debris level at 5 uM after 8 hrs by propidium iodide-based flow cytometry; format: functional
HeLa [7] = experiment: Cell cycle arrest in TNF-alpha-stimulated human HeLa cells transfected with NFkappaB-Luc assessed as accumulation at diploid G2 phase at 10 uM after 8 hrs by propidium iodide-based flow cytometry; format: functional; how it was run: as §1
HeLa [8] = experiment: Effect on cell cycle arrest in TNF-alpha-stimulated human HeLa cells assessed as cell debris level at 1 uM after 8 hrs by propidium iodide-based flow cytometry; format: functional
HeLa [9] = experiment: Cell cycle arrest in TNF-alpha-stimulated human HeLa cells transfected with NFkappaB-Luc assessed as accumulation at diploid G2 phase at 0.05 uM after 8 hrs by propidium iodide-based flow cytometry; format: functional
HeLa [10] = experiment: Cell cycle arrest in TNF-alpha-stimulated human HeLa cells transfected with NFkappaB-Luc assessed as accumulation at diploid stage at 0.1 uM after 8 hrs by propidium iodide-based flow cytometry; format: functional
HeLa [11] = experiment: Effect on cell cycle arrest in TNF-alpha-stimulated human HeLa cells assessed as cell aggregate level at 1 uM after 8 hrs by propidium iodide-based flow cytometry; format: functional
HeLa [12] = experiment: Effect on cell cycle arrest in human HeLa cells assessed as cell aggregate level at 20 uM after 8 hrs by propidium iodide-based flow cytometry; format: functional
How it was run: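 Cells were exposed to vehicle (1% DMSO) or compound for 8 h at 37 °C, 5% CO₂. They were then trypsinized, resuspended in PBS with 50% FBS, fixed overnight in ice-cold 70% ethanol, and washed twice with ice-cold PBS containing 10% FBS before flow cytometric cell-cycle analysis.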

HeLa [13] = experiment: Effect on cell cycle arrest in TNF-alpha-stimulated human HeLa cells assessed as cell aggregate level at 0.5 uM after 8 hrs by propidium iodide-based flow cytometry; format: functional
HeLa [14] = experiment: Cell cycle arrest in TNF-alpha-stimulated human HeLa cells transfected with NFkappaB-Luc assessed as accumulation at G2/G1 phase at 0.1 uM after 8 hrs by propidium iodide-based flow cytometry; format: functional
HeLa [15] = experiment: Effect on cell cycle arrest in TNF-alpha-stimulated human HeLa cells assessed as cell debris level at 0.5 uM after 8 hrs by propidium iodide-based flow cytometry; format: functional
HeLa [16] = experiment: Cell cycle arrest in TNF-alpha-stimulated human HeLa cells transfected with NFkappaB-Luc assessed as accumulation at diploid G1 phase at 10 uM after 8 hrs by propidium iodide-based flow cytometry; format: functional; how it was run: as §1
HeLa [17] = experiment: Effect on cell cycle arrest in TNF-alpha-stimulated human HeLa cells assessed as cell aggregate level at 5 uM after 8 hrs by propidium iodide-based flow cytometry; format: functional
HeLa [18] = experiment: Cell cycle arrest in TNF-alpha-stimulated human HeLa cells transfected with NFkappaB-Luc assessed as accumulation at S phase at 0.1 uM after 8 hrs by propidium iodide-based flow cytometry; format: functional
HeLa [19] = experiment: Cell cycle arrest in TNF-alpha-stimulated human HeLa cells transfected with NFkappaB-Luc assessed as accumulation at diploid G2 phase at 1 uM after 8 hrs by propidium iodide-based flow cytometry; format: functional
HeLa [20] = experiment: Cell cycle arrest in TNF-alpha-stimulated human HeLa cells transfected with NFkappaB-Luc assessed as accumulation at S phase at 10 uM after 8 hrs by propidium iodide-based flow cytometry; format: functional; how it was run: as §1
HeLa [21] = experiment: Cell cycle arrest in TNF-alpha-stimulated human HeLa cells transfected with NFkappaB-Luc assessed as accumulation at diploid G1 phase at 5 uM after 8 hrs by propidium iodide-based flow cytometry; format: functional; how it was run: as §1
HeLa [22] = experiment: Effect on cell cycle arrest in TNF-alpha-stimulated human HeLa cells assessed as cell debris level at 20 uM after 8 hrs by propidium iodide-based flow cytometry; format: functional
HeLa [23] = experiment: Cell cycle arrest in TNF-alpha-stimulated human HeLa cells transfected with NFkappaB-Luc assessed as accumulation at diploid G1 phase at 0.05 uM after 8 hrs by propidium iodide-based flow cytometry; format: functional
HeLa [24] = experiment: Cell cycle arrest in TNF-alpha-stimulated human HeLa cells transfected with NFkappaB-Luc assessed as accumulation at G2/G1 phase at 1 uM after 8 hrs by propidium iodide-based flow cytometry; format: functional
HeLa [25] = experiment: Cell cycle arrest in TNF-alpha-stimulated human HeLa cells transfected with NFkappaB-Luc assessed as accumulation at G2/G1 phase at 5 uM after 8 hrs by propidium iodide-based flow cytometry; format: functional; how it was run: as §1
HeLa [26] = experiment: Cell cycle arrest in TNF-alpha-stimulated human HeLa cells transfected with NFkappaB-Luc assessed as accumulation at diploid stage at 0.5 uM after 8 hrs by propidium iodide-based flow cytometry; format: functional; how it was run: as §1
HeLa [27] = experiment: Effect on cell cycle arrest in TNF-alpha-stimulated human HeLa cells assessed as cell debris level at 0.1 uM after 8 hrs by propidium iodide-based flow cytometry; format: functional
[28] = Cytotoxicity against human whole blood lymphocytes assessed as survival cell count in millions at 20 uM by trypan blue staining based hemocytometer
HeLa [29] = experiment: Effect on cell cycle arrest in TNF-alpha-stimulated human HeLa cells assessed as cell aggregate level at 0.05 uM after 8 hrs by propidium iodide-based flow cytometry; format: functional

Work on `CCOC(=O)[C@]1(c2ccccc2)N=C(c2ccccc2)N(Cc2ccccc2)[C@@H]1c1ccccc1` (racemic) yielded an Activity (HeLa [1]) of 100%, an Activity (HeLa [2]) of 22.8% and an EC50 [3] of 2500 nM. It also gave an Activity (HeLa [4]) of 22.52%, a Ratio (HeLa [5]) of 1.91 and an Activity (HeLa [6]) of 2.7%. It also gave an Activity (HeLa [7]) of 15.01%, an Activity (HeLa [8]) of 4.88% and an Activity (HeLa [9]) of 12.9%. It also gave an Activity (HeLa [10]) of 100%, an Activity (HeLa [11]) of 0% and an Activity (HeLa [12]) of 0%. The Activity (HeLa [13]) was 0%, the Ratio (HeLa [14]) was 1.92 and the Activity (HeLa [15]) was 3.68%. It also gave an Activity (HeLa [16]) of 68.19%, an Activity (HeLa [17]) of 0% and an Activity (HeLa [18]) of 21.47%. It also gave an Activity (HeLa [19]) of 13.88%, an Activity (HeLa [20]) of 16.8% and an Activity (HeLa [21]) of 66.37%. The Activity (HeLa [22]) was 14.57%, the Activity (HeLa [23]) was 64.3% and the Ratio (HeLa [24]) was 1.91. For the same molecule, the Ratio (HeLa [25]) was 1.91, the Activity (HeLa [26]) was 100% and the Activity (HeLa [27]) was 2%. The Cell count [28] was 0.2617 and the Activity (HeLa [29]) was 0%.
